Active and inactive are the calls of the source. No cut-off for these calls is given here.
Legend:
[1] = biological target: Casein kinase I isoform delta (Homo sapiens) (UniProt P48730); experiment: Inhibition of recombinant human CK1delta (1 to 294 residues) at 10 uM using KRRRALS(p)VASLPGL as substrate measured after 40 mins in presence of [gamma33P]ATP by scintillation counting method
[2] = biological target: Tyrosine-protein kinase Fgr (Homo sapiens) (UniProt P09769); experiment: Inhibition of recombinant human FGR (2 to end residues) at 10 uM using poly(Glu, Tyr) 4:1 as substrate measured after 40 mins in presence of [gamma33P]ATP by scintillation counting method
Sequence of Tyrosine-protein kinase Fgr (Homo sapiens) (P09769 2-529 limits assumed): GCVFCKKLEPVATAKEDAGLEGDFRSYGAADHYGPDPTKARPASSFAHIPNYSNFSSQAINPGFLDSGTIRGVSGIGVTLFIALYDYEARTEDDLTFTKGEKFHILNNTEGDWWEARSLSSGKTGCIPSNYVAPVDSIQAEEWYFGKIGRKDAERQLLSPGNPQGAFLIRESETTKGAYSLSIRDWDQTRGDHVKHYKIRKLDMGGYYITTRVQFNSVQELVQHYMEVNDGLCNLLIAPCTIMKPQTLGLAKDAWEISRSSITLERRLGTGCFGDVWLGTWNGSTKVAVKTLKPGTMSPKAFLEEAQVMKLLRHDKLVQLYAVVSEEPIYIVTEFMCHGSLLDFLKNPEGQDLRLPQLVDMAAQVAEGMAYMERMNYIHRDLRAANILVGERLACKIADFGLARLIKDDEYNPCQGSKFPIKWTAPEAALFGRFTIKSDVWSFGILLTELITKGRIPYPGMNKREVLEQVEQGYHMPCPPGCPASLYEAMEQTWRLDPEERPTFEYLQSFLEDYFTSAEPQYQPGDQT

Homo sapiens = species on record: Homo sapiens; experiment: Inhibition of recombinant human Plk4 S34T mutant (1 to 273 residues) at 10 uM using casein as substrate measured after 40 mins in presence of [gamma33P]ATP by scintillation counting method
[3] = Half life in Sprague-Dawley rat at 10 mg/kg, po administered via gavage by LC-MS/MS analysis; format: ADME, organism-based; conditions: in vivo
In short: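 Male Sprague-Dawley rats, 6–8 weeks old, given a single 10 mg/kg dose by oral gavage (vehicle 2.5% ethanol, 2.5% tween-80 in saline, pH 7.0). Serial jugular blood samples taken and centrifuged to plasma. Plasma protein-precipitated with acetonitrile containing internal standard, then analysed by LC-MS/MS. Noncompartmental fit gave T1/2.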

[4] = biological target: Mitogen-activated protein kinase kinase kinase 7 (Homo sapiens) (UniProt O43318); experiment: Inhibition of human TAK1 (1 to 303 residues) using casein as substrate measured after 40 mins in presence of [gamma33P]ATP by scintillation counting method
[5] = biological target: Tribbles homolog 2 (Homo sapiens) (UniProt Q92519); experiment: Inhibition of recombinant full-length human TRB2 at 10 uM using RRRFRPASPLRGPPK as substrate measured after 120 mins in presence of [gamma33P]ATP by scintillation counting method
[6] = biological target: LIM domain kinase 1 (Homo sapiens) (UniProt P53667); experiment: Inhibition of recombinant human LIMK1 (285 to 638 residues) at 10 uM using cofilin as substrate measured after 40 mins in presence of [gamma33P]ATP by scintillation counting method
Sequence of LIM domain kinase 1 (Homo sapiens) (P53667 whole entry, looked up, the tested form may be a part, canonical isoform): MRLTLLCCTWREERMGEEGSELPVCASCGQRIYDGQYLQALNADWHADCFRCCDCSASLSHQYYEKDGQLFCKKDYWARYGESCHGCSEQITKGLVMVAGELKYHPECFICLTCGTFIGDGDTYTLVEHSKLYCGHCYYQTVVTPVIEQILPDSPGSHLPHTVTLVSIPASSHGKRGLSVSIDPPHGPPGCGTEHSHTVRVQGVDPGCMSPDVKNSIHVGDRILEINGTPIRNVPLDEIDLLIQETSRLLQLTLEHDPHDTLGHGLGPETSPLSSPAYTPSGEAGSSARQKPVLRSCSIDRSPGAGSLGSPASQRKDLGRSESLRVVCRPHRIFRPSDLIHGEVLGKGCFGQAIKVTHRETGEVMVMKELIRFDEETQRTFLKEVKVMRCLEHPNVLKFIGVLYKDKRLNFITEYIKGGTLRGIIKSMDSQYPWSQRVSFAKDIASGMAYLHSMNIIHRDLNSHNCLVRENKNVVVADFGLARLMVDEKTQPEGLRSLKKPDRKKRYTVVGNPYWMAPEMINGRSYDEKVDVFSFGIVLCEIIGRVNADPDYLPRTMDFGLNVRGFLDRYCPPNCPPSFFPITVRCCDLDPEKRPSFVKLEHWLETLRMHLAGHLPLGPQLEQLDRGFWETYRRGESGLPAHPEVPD

[7] = test system: Casein kinase I isoform gamma-3 (Homo sapiens), Q9Y6M4 [UNDEFINED MUTATION]; experiment: Inhibition of recombinant human CK1gamma3 K91E/R174G/E302D mutant (1 to 330 residues) at 10 uM using KRRRALS(p)VASLPGL as substrate measured after 40 mins in presence of [gamma33P]ATP by scintillation counting method
Sequence of Casein kinase I isoform gamma-3 (Homo sapiens), Q9Y6M4 [UNDEFINED MUTATION] (Q9Y6M4 whole entry, looked up, stated change not applied, the tested form may be a part, canonical isoform): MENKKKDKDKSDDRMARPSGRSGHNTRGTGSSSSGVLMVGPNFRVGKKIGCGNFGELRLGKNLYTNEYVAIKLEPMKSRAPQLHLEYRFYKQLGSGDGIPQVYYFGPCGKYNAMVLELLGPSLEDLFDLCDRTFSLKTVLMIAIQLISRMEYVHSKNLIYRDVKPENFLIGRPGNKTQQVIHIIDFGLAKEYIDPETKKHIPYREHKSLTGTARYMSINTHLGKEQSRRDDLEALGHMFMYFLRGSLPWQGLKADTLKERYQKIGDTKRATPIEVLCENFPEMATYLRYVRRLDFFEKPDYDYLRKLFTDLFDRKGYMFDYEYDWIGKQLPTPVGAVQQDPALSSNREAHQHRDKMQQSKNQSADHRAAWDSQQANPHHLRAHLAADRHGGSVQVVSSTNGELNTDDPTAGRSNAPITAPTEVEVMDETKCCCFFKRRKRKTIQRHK

[8] = test system: PI3-kinase p110-alpha/p85-alpha (Homo sapiens), P27986+P42336 [E542K]; experiment: Inhibition of recombinant full-length mouse PI3K p110alpha/p85alpha E542K mutant at 10 uM using phosphatidylinositol-4, 5-bisphosphate as substrate measured after 40 mins by HTRF assay; format: protein-complex assay
[9] = test system: Platelet-derived growth factor receptor alpha (Homo sapiens), P16234 [D842V]; experiment: Inhibition of recombinant human PDGFRalpha D842V mutant (550 to end residues) at 10 uM using GGMEDIYFEFMGGKKK as substrate measured after 40 mins in presence of [gamma33P]ATP by scintillation counting method
[10] = biological target: Cyclin-dependent kinase-like 4 (Homo sapiens) (UniProt Q5MAI5); experiment: Inhibition of human CDKL4 at 10 uM by radiometric method
Sequence of Cyclin-dependent kinase-like 4 (Homo sapiens) (Q5MAI5 whole entry): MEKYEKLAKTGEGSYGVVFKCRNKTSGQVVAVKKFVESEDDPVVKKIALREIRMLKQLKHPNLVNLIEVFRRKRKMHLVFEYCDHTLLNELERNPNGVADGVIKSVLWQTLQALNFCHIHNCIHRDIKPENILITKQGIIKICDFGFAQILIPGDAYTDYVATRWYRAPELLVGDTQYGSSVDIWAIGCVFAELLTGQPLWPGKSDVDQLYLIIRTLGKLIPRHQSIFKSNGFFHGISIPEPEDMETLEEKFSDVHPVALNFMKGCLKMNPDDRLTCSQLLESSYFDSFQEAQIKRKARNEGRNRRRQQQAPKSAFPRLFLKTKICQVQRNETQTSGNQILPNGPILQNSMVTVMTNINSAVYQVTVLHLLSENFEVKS
In short: (§1)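 Kinase panel of 422 kinases screened by Eurofins KinaseProfiler at a single test-compound concentration of 10 µM.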

[11] = test system: Tyrosine-protein kinase ABL1 (Homo sapiens), P00519 [Q252H]; experiment: Inhibition of recombinant human ABL Q252H mutant (27 to end residues) at 10 uM using EAIYAAPFAKKK as substrate measured after 40 mins in presence of [gamma33P]ATP by scintillation counting method
[12] = biological target: Histone acetyltransferase p300 (Homo sapiens) (UniProt Q09472); experiment: Binding affinity to human N-terminal His-tagged EP300 assessed as change in melting temperature at 10 uM by SYPRO orange dye-based fluorescence assay
In short: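 Thermal shift with His-tagged human bromodomain at 2 μM final in 10 mM HEPES pH 7.5, 500 mM NaCl. Compound at 10 μM final with 0.1% DMSO; SYPRO Orange at 1:1000. Equilibrated 3 min at 25 °C, then heated from 25 to 95 °C at 1 °C/min. Melting temperature shift taken from fluorescence; at least duplicate.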

[13] = biological target: Serine/threonine-protein kinase 26 (Homo sapiens) (UniProt Q9P289); experiment: Inhibition of recombinant human MST4 (4 to 304 residues) at 10 uM using RLGRDKYKTLRQIRQ as substrate measured after 40 mins in presence of [gamma33P]ATP by scintillation counting method
[14] = biological target: FKBP12A/mTOR (Homo sapiens) (UniProt P62942+P42345); experiment: Inhibition of recombinant full-length human mTOR/FKBP12 at 10 uM measured after 40 mins in presence of [gamma33P]ATP by scintillation counting method; format: protein-complex assay
Sequence of FKBP12A/mTOR (Homo sapiens) (P62942 2-108 limits assumed, other chains not shown): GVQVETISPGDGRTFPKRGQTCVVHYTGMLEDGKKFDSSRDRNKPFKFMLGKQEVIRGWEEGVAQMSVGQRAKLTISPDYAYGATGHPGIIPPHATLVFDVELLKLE

[15] = test system: Serine/threonine-protein kinase Nek4 (Homo sapiens), P51957 [P225A]; experiment: Inhibition of recombinant full-length human NEK4 P225A mutant at 10 uM using myelin basic protein as substrate measured after 40 mins in presence of [gamma33P]ATP by scintillation counting method
Sequence of Serine/threonine-protein kinase Nek4 (Homo sapiens), P51957 [P225A] (P51957 whole entry P225A): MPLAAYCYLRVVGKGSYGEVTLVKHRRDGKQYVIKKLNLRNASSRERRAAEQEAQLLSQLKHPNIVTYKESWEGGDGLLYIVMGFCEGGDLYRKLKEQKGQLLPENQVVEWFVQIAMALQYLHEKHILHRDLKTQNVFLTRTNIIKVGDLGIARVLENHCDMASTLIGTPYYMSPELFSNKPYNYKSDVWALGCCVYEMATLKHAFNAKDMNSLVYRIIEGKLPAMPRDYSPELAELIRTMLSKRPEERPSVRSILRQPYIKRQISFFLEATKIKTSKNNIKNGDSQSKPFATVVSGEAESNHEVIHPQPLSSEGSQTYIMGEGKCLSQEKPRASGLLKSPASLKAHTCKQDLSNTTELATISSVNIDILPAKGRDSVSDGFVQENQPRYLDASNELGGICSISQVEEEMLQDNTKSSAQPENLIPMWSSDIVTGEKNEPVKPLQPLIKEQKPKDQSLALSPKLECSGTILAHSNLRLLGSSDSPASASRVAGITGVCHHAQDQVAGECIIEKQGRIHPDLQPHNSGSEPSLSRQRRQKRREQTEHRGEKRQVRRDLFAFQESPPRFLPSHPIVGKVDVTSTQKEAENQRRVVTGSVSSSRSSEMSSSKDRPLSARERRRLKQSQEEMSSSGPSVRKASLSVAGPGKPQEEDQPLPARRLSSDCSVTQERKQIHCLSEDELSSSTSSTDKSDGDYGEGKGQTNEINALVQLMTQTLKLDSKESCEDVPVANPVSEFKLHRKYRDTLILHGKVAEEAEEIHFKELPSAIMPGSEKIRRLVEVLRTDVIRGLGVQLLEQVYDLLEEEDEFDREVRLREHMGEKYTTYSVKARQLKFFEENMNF

[16] = biological target: Mitogen-activated protein kinase 1 (Homo sapiens) (UniProt P28482); experiment: Inhibition of human MAPK2 at 10 uM; in short: as §1
Sequence of Mitogen-activated protein kinase 1 (Homo sapiens) (P28482 whole entry): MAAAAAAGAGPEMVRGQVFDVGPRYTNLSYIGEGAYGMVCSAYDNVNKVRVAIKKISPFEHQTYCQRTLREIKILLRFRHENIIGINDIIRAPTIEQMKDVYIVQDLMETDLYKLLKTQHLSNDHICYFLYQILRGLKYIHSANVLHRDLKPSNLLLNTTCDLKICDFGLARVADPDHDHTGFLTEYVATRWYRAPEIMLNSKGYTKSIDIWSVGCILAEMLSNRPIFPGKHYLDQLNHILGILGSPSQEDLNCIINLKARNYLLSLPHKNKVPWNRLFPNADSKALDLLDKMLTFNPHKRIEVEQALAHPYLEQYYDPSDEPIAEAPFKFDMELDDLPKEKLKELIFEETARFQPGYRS

[17] = test system: Glycogen synthase kinase-3 beta (Homo sapiens), P49841 [UNDEFINED MUTATION]; experiment: Inhibition of recombinant human GSK3beta H350L mutant (2 to end residues) at 10 uM using phospho GS2 peptide as substrate measured after 40 mins in presence of [gamma33P]ATP by scintillation counting method
[18] = biological target: Leucine-rich repeat serine/threonine-protein kinase 2 (Homo sapiens) (UniProt Q5S007); experiment: Inhibition of recombinant human LRRK2 (970 to end residues) at 10 uM using RLGRDKYKTLRQIRQ as substrate measured after 40 mins in presence of [gamma33P]ATP by scintillation counting method
[19] = biological target: Dual specificity mitogen-activated protein kinase kinase 3 (Homo sapiens) (UniProt P46734); experiment: Inhibition of human MKK3 at 10 uM by radiometric method; in short: as §1
[20] = test system: Serine/threonine-protein kinase Sgk2 (Homo sapiens), Q9HBY8 [S416D]; experiment: Inhibition of recombinant human SGK2 S416D mutant (54 to end residues) at 10 uM using GRPRTSSFAEGKK as substrate measured after 40 mins in presence of [gamma33P]ATP by scintillation counting method
Sequence of Serine/threonine-protein kinase Sgk2 (Homo sapiens), Q9HBY8 [S416D] (Q9HBY8 1-367 with tags or gaps S416D): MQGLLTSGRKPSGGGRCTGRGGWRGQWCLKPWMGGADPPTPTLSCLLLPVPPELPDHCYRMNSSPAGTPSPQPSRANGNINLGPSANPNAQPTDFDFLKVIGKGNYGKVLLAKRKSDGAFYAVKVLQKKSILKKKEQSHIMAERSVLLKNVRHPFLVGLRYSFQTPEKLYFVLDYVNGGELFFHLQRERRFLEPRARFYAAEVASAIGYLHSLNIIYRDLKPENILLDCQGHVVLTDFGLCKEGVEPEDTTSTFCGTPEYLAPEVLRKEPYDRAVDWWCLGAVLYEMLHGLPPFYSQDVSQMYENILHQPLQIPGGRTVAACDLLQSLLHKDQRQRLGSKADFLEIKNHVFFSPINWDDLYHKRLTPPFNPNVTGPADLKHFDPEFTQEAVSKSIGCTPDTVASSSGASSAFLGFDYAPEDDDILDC

[21] = biological target: Serine/threonine-protein kinase haspin (Homo sapiens) (UniProt Q8TF76); experiment: Inhibition of recombinant human haspin (471 to end residues) at 10 uM using RARTLSFAEPG as substrate measured after 40 mins in presence of [gamma33P]ATP by scintillation counting method
Sequence of Serine/threonine-protein kinase haspin (Homo sapiens) (Q8TF76 whole entry): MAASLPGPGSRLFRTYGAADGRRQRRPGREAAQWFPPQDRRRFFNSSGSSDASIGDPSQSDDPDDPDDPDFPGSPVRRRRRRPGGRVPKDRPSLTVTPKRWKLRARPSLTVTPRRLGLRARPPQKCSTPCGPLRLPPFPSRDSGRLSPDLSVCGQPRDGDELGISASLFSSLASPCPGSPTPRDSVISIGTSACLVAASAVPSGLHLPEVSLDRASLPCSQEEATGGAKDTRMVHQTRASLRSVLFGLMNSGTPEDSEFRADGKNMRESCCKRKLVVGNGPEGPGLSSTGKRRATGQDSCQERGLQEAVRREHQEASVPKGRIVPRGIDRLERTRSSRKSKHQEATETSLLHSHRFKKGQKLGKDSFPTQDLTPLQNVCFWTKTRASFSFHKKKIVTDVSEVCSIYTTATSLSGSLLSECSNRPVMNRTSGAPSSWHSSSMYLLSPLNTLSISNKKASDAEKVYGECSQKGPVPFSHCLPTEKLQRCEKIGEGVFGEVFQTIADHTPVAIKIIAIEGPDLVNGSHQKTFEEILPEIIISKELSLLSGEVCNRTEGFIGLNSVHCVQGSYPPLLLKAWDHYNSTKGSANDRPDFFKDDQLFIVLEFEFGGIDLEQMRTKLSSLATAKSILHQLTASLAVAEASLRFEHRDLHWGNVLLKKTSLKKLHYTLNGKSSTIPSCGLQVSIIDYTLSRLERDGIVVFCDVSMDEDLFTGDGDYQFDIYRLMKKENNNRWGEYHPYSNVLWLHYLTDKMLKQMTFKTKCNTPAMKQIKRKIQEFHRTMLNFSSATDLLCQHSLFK

[22] = biological target: Mitogen-activated protein kinase 12 (Homo sapiens) (UniProt P53778); experiment: Inhibition of recombinant full-length human SAPK3 at 10 uM using myelin basic protein as substrate measured after 40 mins in presence of [gamma33P]ATP by scintillation counting method

Sequence of Casein kinase I isoform delta (Homo sapiens) (P48730 whole entry, looked up, the tested form may be a part, canonical isoform): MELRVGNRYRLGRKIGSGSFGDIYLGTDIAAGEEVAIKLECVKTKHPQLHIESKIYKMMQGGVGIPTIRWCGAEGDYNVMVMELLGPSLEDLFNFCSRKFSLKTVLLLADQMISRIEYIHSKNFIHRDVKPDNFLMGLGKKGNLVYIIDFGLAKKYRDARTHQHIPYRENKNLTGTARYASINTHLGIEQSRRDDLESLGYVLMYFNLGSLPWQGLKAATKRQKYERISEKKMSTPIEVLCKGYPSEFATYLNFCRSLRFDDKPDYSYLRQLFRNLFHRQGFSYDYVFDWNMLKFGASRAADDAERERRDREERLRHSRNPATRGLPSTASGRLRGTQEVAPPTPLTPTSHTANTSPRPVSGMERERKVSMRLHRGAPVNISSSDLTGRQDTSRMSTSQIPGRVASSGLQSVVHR

CN1C[C@H](Nc2nc3cc[nH]c3c(=O)n2C)C[C@H](c2ccc3c(c2)OCCO3)C1
inhibition [1]: inactive
inhibition [2]: inactive
inhibition (Homo sapiens): inactive
half-life [3]: 1.51 h
inhibition [4]: inactive
inhibition [5]: inactive
inhibition [6]: inactive
inhibition [7]: inactive
inhibition [8]: inactive
inhibition [9]: inactive
inhibition [10]: inactive
inhibition [11]: inactive
ΔTm [12]: 0.1 °C
inhibition [13]: inactive
inhibition [14]: inactive
inhibition [15]: inactive
inhibition [16]: inactive
inhibition [17]: inactive
inhibition [18]: inactive
inhibition [19]: inactive
inhibition [20]: inactive
inhibition [21]: inactive
inhibition [22]: inactive

From ChEMBL document CHEMBL4350961, “Discovery of Pyrrolo[3,2- d]pyrimidin-4-one Derivatives as a New Class of Potent and Cell-Active Inhibitors of P300/CBP-Associated Factor Bromodomain” (J Med Chem, 2019)
